The source made the active and inactive calls. No cut-off for these calls is given here.
Columns and labels:
Hepatitis B virus [1] = assay: Antiviral activity against HBV infected in human primary hepatocyte cells assessed as decrease in HBeAg level pre-infected cells with virus followed by compound treatment for 3 days and subsequent replacement of medium with compound measured after 4 days by CLIA; format: functional, organism-based
[2] = target: Broad substrate specificity ATP-binding cassette transporter ABCG2 (Homo sapiens, UniProt Q9UNQ0); assay: Inhibition of BCRP in human Caco-2 cells using estrone 3-sulfate as substrate; format: cell-based
Sequence of Broad substrate specificity ATP-binding cassette transporter ABCG2 (Q9UNQ0 whole entry): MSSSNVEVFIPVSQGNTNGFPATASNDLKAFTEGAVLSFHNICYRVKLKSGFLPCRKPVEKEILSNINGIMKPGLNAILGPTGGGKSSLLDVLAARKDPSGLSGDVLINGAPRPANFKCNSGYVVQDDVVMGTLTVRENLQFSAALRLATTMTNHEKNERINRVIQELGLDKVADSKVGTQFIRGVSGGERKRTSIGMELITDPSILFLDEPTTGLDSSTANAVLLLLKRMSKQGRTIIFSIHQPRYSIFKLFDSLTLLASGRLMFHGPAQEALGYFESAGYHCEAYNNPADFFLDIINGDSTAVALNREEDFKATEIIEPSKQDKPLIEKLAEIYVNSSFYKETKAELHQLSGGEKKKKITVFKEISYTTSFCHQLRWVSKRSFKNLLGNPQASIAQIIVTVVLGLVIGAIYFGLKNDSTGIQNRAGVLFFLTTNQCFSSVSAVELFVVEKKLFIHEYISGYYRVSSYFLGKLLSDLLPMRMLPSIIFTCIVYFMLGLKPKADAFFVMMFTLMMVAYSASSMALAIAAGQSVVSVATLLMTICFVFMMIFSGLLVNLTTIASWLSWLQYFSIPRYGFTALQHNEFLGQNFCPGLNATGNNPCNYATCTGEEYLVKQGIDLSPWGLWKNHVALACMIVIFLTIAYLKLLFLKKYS
In short: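 Inhibition of estrone 3-sulfate (5.00 μM) transport in Caco-2 cells was measured at eight concentrations (0.0229–50.0 μM or 0.0457–100 μM). Percent inhibition relative to vehicle control was used to calculate IC50.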

[3] = Clearance in Beagle dog at 1 mg/kg, iv by LC-MS/MS analysis; format: ADME, organism-based, Canis lupus familiaris; details: in vivo
In short: (§1)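 Single dose to fasted male C57BL6 mice, Sprague-Dawley rats, beagle dogs and cynomolgus monkeys, either IV at 1 mg/kg or PO as a solution at 5 mg/kg, in 80% PEG 400 in water. Plasma concentrations were measured by LC-MS/MS. PK parameters come from noncompartmental analysis using nominal doses and nominal sampling times.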

[4] = Efflux ratio of apparent permeability in human Caco-2 cells at 1 uM incubated for 1 hr; format: ADME, cell-based
In short: (§2)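 Bidirectional transport across Caco-2 cells in HBSS, pH 7.4, 0.1% final DMSO. Compound was tested at 1 or 2 μM for 1 h at 37 °C, 5% CO2. Apical and basal samples gave apparent permeability A→B and B→A, and the efflux ratio.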

Hepatitis B virus [5] = assay: Antiviral activity against HBV infected in human primary hepatocyte cells assessed as decrease in HBV RNA production pre-infected cells with virus followed by compound treatment for 3 days and subsequent replacement of medium with compound measured after 4 days by qPCR analysis; format: functional, organism-based
[6] = Apparent permeability across apical to basal side in human Caco-2 cells at 1 uM incubated for 1 hr; format: ADME, cell-based; in short: as §2
[7] = Plasma protein binding in Cynomolgous monkey at 1 uM incubated for 4 to 24 hrs by equilibrium dialysis method; format: ADME, cell-free, Macaca fascicularis; details: cynomolgus monkey, time 4-24 hrs, read-out: PPB (converted)
In short: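 Rapid equilibrium dialysis in mouse, rat, dog, monkey or human plasma for 4 or 24 h; test concentrations 1, […].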

[8] = Cmax in Beagle dog at 5 mg/kg, po by LC-MS/MS analysis; format: ADME, organism-based, Canis lupus familiaris; details: in vivo; in short: as §1
Hepatitis B virus [9] = assay: Antiviral activity against AAV-Hepatitis B virus infected in C57BL/6 mouse assessed as reduction in baseline HBV DNA production at 15 to 50 mg/kg, po qd for 56 days followed by induction of compound washout period measured after 7 days; format: functional, organism-based; details: dose 15-50 mg/kg, time 63.0 day
[10] = Ratio of drug concentration in blood to plasma in human at 5 uM incubated for 60 mins; format: ADME, cell-free
In short: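 Compound at 5 μM in whole blood of each species, 37 ± 1 °C for 60 min; blood-to-plasma ratio and red blood cell partitioning determined.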

[11] = Toxicity in C57BL/6 mouse infected with AAV-Hepatitis B virus assessed as change in body weight at 15 to 50 mg/kg, po qd for 56 days followed by induction of compound washout period for 14 days; format: organism-based; details: in vivo, 1680 h, dose 15-50 mg/kg, time 70 day
[12] = Half life in Cynomolgous monkey at 1 mg/kg, iv by LC-MS/MS analysis; format: ADME, organism-based, Macaca fascicularis; details: cynomolgus monkey, in vivo; in short: as §1
Hepatitis B virus [13] = assay: Antiviral activity against HBV infected in human primary hepatocyte cells assessed as decrease in HBsAg level pre-infected cells with virus followed by compound treatment for 3 days and subsequent replacement of medium with compound measured after 4 days by CLIA; format: functional, organism-based
[14] = Cmax in Cynomolgous monkey at 5 mg/kg, po by LC-MS/MS analysis; format: ADME, organism-based, Macaca fascicularis; details: cynomolgus monkey, in vivo; in short: as §1
[15] = target: Solute carrier family 22 member 6 (Homo sapiens, UniProt Q4U2R8); assay: Inhibition of OAT1 (unknown origin) transfected in HEK293 cells; format: cell-based
Sequence of Solute carrier family 22 member 6 (Q4U2R8 whole entry): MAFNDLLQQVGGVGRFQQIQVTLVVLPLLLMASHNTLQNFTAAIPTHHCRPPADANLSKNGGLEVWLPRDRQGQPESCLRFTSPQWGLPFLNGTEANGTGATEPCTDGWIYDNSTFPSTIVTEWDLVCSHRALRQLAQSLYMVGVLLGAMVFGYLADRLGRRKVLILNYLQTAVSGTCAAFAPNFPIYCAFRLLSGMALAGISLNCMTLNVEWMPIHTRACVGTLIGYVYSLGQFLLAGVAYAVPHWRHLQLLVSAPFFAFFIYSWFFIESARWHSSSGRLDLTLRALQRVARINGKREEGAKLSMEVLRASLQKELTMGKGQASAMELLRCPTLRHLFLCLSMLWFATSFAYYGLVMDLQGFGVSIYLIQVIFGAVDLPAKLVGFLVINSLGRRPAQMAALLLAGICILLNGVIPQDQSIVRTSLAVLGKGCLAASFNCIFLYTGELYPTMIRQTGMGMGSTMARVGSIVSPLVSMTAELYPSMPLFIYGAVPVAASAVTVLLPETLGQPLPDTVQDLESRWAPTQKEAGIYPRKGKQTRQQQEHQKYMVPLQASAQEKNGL
In short: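 HEK-293 cells transfected with the uptake transporter; uptake of known probe substrates measured with test compound at eight concentrations (0.0229–50.0 μM or 0.0457–100 μM); inhibition at each concentration used to calculate IC50.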

SMILES | EC50 (Hepatitis B virus [1]) | IC50 [2] | clearance [3] | efflux ratio at 1 h, 1 µM [4] | EC50 (Hepatitis B virus [5]) | Papp A→B at 1 h, 1 µM [6] | fraction unbound at 1 µM [7] | Cmax [8] | Activity (Hepatitis B virus [9]) | blood plasma ratio at 1 h, 5 µM [10] | Activity [11] | half-life [12] | EC50 (Hepatitis B virus [13]) | Cmax [14] | IC50 [15]
C#CC1(NC(=O)C(=O)c2c(C)c(C(=O)Nc3ccc(F)c(C#N)c3)n(C)c2C)COC1 | 10.5 nM | > 11800 nM | 1.97 mL/min/kg | 7.8 | 54.7 nM | 1.8 ×10⁻⁶ cm/s | 0.284 | 1900 ng/mL | inactive | 0.73 | Non-toxic | 1.85 h | 70 nM | 490 ng/mL | 
C#CC1(N(COP(=O)([O-])[O-])C(=O)C(=O)c2c(C)c(C(=O)Nc3ccc(F)c(C#N)c3)n(C)c2C)COC1.[Na+].[Na+] |  |  |  |  |  |  |  |  |  |  |  |  |  |  | 10800 nM

Reference: ChEMBL document CHEMBL6092224, “The Discovery and Preclinical Profile of ALG-000184, a Prodrug of the Potent Hepatitis B Virus Capsid Assembly Modulator ALG-001075” (J Med Chem, 2024)
